Data set [1] has as its system Plasma. The data set is described as follows: Anticoagulant activity in human platelet-rich plasma assessed as reduction in TF-induced thrombin generation by measuring endogenous thrombin potential at 100 uM preincubated for 15 mins followed by TF addition by Z-Gly-Gly-Arg-AMC substrate based calibrated automated thrombography (reference value: 1203 +/- 44 AU.min/L). Type of data set: functional. The note with it: 0.25 h. An outline of the steps:
(§1)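 Tissue-factor-triggered homogeneous thrombin generation followed by fluorogenic substrate cleavage. Read-outs: clotting time (T1/2), peak amplitude (Amax, AU/L), time to peak (Tmax) and ETP (AU·min/L). DMSO and buffer served as controls. n = 3, mean ± SD.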

Data set [2] concerns Plasma. Description: Anticoagulant activity in human platelet-rich plasma assessed as reduction in TF-induced thrombin generation by measuring Tmax of clotting time at 100 uM preincubated for 15 mins followed by TF addition by Z-Gly-Gly-Arg-AMC substrate based calibrated automated thrombography (reference value: 8.1 +/- 0.6 min). Type of data set: functional, cell-free. An outline of the steps: as §1

Data set [3] has as its system Plasma. The data set is described as follows: Anticoagulant activity in human platelet-rich plasma assessed as reduction in TF-induced thrombin generation by measuring half life of clotting time at 100 uM preincubated for 15 mins followed by TF addition by Z-Gly-Gly-Arg-AMC substrate based calibrated automated thrombography (Rvb= 3 +/- 0.5 min). The format is functional, cell-free. The method, boiled down:
as §1

Data set [4] deals with Plasma. The data set is described as follows: Anticoagulant activity in human platelet-rich plasma assessed as reduction in TF-induced thrombin generation by measuring amplitude of thrombin peak at 100 uM preincubated for 15 mins followed by TF addition by Z-Gly-Gly-Arg-AMC substrate based calibrated automated thrombography (reference value: 63 +/- 3.7 AU/L). Type of data set: functional. The note with it: 0.25 h. An outline of the steps: as §1

The test system of data set [5] is Blood. Description: Anticoagulant activity in human blood assessed as concentration required to double the activated partial thromboplastin time incubated for 1 min followed by aPTT reagent based assay. The format is functional. The method, boiled down: (§2)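 Compounds were tested at 300 µM, and the increase was expressed relative to DMSO. The doubling concentration (EC2×) is the concentration prolonging aPTT twofold. At least triplicate, mean ± SD.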

The next data set has as its target Coagulation factor XI (Homo sapiens, UniProt P03951). Description: Inhibition of human coagulation factor XIA using Mes-dArg-Pro-Arg-AMC as fluorogenic substrate measured at 1 min interval for 1 hr by fluorometric assay.
Data set [6] addresses Urokinase-type plasminogen activator (Homo sapiens, UniProt P00749). The data set is described as follows: Inhibition of human uPA using Tos-Gly-Pro-Arg-AMC as fluorogenic substrate measured at 1 min interval for 1 hr by fluorometric assay.
A further data set addresses Plasminogen (Homo sapiens, UniProt P00747). Description: Inhibition of human plasmin using Mes-dArg-Phe-Arg-AMC as fluorogenic substrate measured at 1 min interval for 1 hr by fluorometric assay.
The target of the next data set is Plasma kallikrein (Homo sapiens, UniProt P03952). Description: Inhibition of human kallikrein using Mes-dArg-Pro-Arg-AMC as fluorogenic substrate measured at 1 min interval for 1 hr by fluorometric assay.
Chain of Plasma kallikrein (P03952 20-390 limits assumed): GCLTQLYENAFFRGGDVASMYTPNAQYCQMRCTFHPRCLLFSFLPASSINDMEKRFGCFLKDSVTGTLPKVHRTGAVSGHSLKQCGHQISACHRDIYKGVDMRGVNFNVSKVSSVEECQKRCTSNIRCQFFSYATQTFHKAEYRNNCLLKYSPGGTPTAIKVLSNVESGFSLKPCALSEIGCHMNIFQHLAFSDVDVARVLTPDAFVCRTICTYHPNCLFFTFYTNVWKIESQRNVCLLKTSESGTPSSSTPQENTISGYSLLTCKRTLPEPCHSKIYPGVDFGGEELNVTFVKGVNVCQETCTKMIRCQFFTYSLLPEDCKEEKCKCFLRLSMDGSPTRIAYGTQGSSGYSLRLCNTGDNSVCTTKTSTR
Chain of Plasma kallikrein (P03952 391-638 limits assumed): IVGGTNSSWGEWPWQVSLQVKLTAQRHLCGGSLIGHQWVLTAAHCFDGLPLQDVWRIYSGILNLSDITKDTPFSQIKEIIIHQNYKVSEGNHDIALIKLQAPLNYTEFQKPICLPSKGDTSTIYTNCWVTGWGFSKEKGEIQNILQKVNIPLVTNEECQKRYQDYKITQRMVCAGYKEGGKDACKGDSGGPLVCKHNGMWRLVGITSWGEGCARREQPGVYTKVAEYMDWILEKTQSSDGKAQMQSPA
Data set [7] addresses T1, Fatty-acid amide hydrolase 1 (Rattus norvegicus, UniProt P97612).
T1 sequence (P97612 whole entry): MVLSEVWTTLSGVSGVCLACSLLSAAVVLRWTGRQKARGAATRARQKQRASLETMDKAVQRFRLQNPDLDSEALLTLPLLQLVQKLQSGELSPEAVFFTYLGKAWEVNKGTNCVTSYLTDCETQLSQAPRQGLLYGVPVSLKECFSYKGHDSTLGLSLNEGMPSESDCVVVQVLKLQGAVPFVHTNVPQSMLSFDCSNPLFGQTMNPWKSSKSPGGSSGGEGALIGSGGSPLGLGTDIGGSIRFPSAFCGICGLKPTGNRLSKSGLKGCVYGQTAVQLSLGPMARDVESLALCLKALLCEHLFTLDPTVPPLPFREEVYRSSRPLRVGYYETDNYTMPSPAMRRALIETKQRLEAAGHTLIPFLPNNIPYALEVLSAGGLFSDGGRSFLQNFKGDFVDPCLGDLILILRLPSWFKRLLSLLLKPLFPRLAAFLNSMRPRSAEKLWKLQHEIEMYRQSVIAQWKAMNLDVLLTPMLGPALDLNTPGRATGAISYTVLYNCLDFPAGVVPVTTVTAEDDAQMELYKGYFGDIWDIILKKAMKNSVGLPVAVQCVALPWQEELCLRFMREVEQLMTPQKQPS
The data set is described as follows: Inhibition of FAAH in rat brain membrane using N-(2-hydroxyethyl)-4-pyren-1-ylbutanamide as substrate measured after 60 mins by reverse-phase HPLC-based fluorescence assay. Type of data set: cell membranes.

For another data set, the target named is Prothrombin (Homo sapiens, UniProt P00734). Description: Inhibition of human coagulation factor thrombin using Boc-Val-Pro-Arg-AMC as fluorogenic substrate at 100 nM measured at 1 min interval for 1 hr by fluorometric assay relative to control. The method, boiled down:
(§3)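 Screening of crude microscale amide-coupling products. Conversion was measured by 1H NMR and product content normalised to 76 µmol/L in DMSO, then tested at 1 µM and 100 nM in the fluorogenic FXIIa or thrombin assay. A 0-conversion reaction served as blank. Percent inhibition is from triplicates.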

Data set [8] has as its target T2, Coagulation factor XII (Homo sapiens) (UniProt P00748).
T2 sequence (whole entry): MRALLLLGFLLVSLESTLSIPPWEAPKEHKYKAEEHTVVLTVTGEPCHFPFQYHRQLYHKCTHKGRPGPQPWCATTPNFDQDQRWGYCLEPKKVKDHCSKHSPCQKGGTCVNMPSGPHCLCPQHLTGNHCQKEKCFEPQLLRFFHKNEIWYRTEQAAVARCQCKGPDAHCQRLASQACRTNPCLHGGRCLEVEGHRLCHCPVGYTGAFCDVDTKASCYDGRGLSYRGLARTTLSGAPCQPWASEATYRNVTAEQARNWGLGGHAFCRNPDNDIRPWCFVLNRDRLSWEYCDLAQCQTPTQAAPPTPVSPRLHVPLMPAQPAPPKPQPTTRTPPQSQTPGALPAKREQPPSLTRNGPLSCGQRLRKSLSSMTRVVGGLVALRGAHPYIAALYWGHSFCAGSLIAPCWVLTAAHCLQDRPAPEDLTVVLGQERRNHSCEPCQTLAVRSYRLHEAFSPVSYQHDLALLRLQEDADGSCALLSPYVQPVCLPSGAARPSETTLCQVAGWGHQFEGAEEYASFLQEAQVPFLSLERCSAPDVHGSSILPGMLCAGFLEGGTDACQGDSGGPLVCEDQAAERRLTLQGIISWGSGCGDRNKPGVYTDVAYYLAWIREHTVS
The data set is described as follows: Inhibition of human coagulation factor XIIA using Boc-Gln-Gly-Arg-AMC as fluorogenic substrate at 100 nM measured at 1 min interval for 1 hr by fluorometric assay relative to control. The method, boiled down:
as §3

The subject of data set [9] is Blood. The data set is described as follows: Anticoagulant activity in human blood assessed as increase in activated partial thromboplastin time at 300 uM incubated for 1 min by aPTT reagent based assay relative to control. The format is functional. The method, boiled down: as §2
Data set [10] concerns Blood. The data set is described as follows: Effect on blood coagulation in human blood assessed as increase in prothrombin time at 300 uM incubated for 3 mins followed by CaCl2 addition by PT reagent based assay relative to control. Type of data set: ADME, tissue-based. The note with it: 0.05 h. An outline of the steps:
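Clotting was started with PT reagent already containing CaCl2, prewarmed to 37 °C, and clotting time was recorded. Increase is given relative to DMSO; at least triplicate, mean ± SD.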

Data set [11] in a line: Inhibition of porcine trypsin using Z-Gly-Gly-Arg-AMC as fluorogenic substrate measured at 1 min interval for 1 hr by fluorometric assay. The arrangement: species or system Sus scrofa.

The results in this text go back to ChEMBL document CHEMBL4673255, “Acylated 1H-1,2,4-Triazol-5-amines Targeting Human Coagulation Factor XIIa and Thrombin: Conventional and Microscale Synthesis, Anticoagulant Properties, and Mechanism of Action” (J Med Chem, 2020).

The structures appear in SMILES notation. A value given as a limit tells only on which side of the number the result lay.

Chain of Plasminogen (P00747 97-580 limits assumed): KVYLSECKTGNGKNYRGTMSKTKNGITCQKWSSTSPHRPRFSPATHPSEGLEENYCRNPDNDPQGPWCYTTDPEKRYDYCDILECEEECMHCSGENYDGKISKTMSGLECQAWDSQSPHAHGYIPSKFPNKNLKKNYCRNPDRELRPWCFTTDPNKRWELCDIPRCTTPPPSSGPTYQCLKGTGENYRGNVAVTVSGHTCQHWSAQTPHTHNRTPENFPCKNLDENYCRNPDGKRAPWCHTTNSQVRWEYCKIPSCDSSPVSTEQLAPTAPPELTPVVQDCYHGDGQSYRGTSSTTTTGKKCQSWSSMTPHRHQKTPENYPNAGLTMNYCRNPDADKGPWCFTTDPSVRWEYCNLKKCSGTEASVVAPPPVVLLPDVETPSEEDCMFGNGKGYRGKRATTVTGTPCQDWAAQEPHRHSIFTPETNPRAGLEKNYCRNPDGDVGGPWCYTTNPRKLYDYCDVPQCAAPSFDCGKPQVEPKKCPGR
Chain of Plasminogen (P00747 581-810 limits assumed): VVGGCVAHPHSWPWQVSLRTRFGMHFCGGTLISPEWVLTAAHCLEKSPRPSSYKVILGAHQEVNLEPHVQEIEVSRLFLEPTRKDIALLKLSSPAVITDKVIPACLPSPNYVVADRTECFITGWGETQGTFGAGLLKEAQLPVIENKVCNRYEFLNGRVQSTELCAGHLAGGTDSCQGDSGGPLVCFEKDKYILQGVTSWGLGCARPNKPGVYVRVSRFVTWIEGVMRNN
Chain of Coagulation factor XI (P03951 19-387 limits assumed): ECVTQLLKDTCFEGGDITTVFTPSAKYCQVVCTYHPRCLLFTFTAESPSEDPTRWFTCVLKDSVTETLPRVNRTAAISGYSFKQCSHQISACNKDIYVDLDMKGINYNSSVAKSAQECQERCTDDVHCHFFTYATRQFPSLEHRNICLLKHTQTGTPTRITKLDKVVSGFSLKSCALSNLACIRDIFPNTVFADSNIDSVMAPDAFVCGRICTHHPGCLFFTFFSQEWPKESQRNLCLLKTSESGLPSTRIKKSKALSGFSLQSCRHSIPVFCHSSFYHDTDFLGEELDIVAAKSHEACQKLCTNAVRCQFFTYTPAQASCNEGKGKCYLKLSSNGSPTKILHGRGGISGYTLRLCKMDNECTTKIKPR
Chain of Coagulation factor XI (P03951 388-625 limits assumed): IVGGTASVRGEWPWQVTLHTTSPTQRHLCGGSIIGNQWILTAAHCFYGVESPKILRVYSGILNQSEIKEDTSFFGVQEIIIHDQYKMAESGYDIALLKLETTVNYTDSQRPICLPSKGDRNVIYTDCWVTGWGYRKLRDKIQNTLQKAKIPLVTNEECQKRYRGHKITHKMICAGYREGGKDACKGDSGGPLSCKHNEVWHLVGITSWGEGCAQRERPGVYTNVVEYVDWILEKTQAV

As a reminder, the IC50 is the concentration at which inhibition is half-maximal. The low end stands for inhibition by little substance, the high end for a need for much substance. Broadly, the inhibition is the percentage by which the read-out fell short of the control. A low value points to little suppression. In the case of `Nc1nc(-c2ccccn2)nn1C(=O)c1cccc2ccccc12`, the Activity is 738 AU.min/L in the data set with Plasma [1], 53.3 AU/L in the data set with Plasma [4], 176% with Blood [9] and 14% with Blood [10]. For the same compound, the Tmax in the data set with Plasma [2] came to 7 min. Also, the T1/2 with Plasma [3] turned out to be 2.7 min. In the data set on Blood [5], the 2aPTT was 236 µM. The IC50 (on Coagulation factor XI; in [6]; at Plasminogen; on Plasma kallikrein; in [7]; in data set [11]) was above 5 µM each time. For the same compound, the inhibition at Prothrombin turned out to be 13%; in data set [8], 77%.
Consider `Nc1nc(-c2ccccn2)nn1C(=O)c1ccc2ccccc2c1`, for which the Activity in the data set on Plasma [1] came out at 2160 AU.min/L; in the data set with Plasma [4] it was 175.5 AU/L; with Blood [9] it was 212%; in the data set with Blood [10], 575%. Further, in the data set with Plasma [2], the Tmax came out at 8 min. In the data set with Plasma [3], the T1/2 came out at 2.3 min. Also, the 2aPTT with Blood [5] came to 107 µM. The IC50 against Coagulation factor XI is above 5 µM; in data set [6] it was 6.76 µM; on Plasminogen it was above 5 µM; against Plasma kallikrein it was above 5 µM; in data set [7] it was above 5 µM; in [11], above 5 µM. The inhibition against Prothrombin is 55%; in data set [8], 19%.
